Assay results as given in ChEMBL document CHEMBL4765238, “Structure-Based Discovery and Optimization of Benzo[ d]isoxazole Derivatives as Potent and Selective BET Inhibitors for Potential Treatment of Castration-Resistant Prostate Cancer (CRPC)” (J Med Chem, 2018).

Key:
[1] = biological target: T1, Bromodomain-containing protein 4 (Homo sapiens, UniProt O60885); experiment: Binding affinity to human recombinant His6-tagged BRD4 bromodomain 1 (N44 to E168 residues) expressed in Escherichia coli BL21 (DE3) cells assessed as change in entropy incubated for 1 hr by isothermal titration calorimetry
[2] = biological target: Bromodomain-containing protein 2 (Homo sapiens) (UniProt P25440); experiment: Binding affinity to human recombinant His6-tagged BRD2 bromodomain 1 (K77 to N194 residues) expressed in Escherichia coli BL21 (DE3) cells assessed as change in melting temperature at 200 uM incubated for 30 mins by SYPRO orange dye based thermal shift assay
How it was run: (§1)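 Thermal shift assay measuring change in melting temperature of each isolated bromodomain module in the presence of compound versus without.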

[3] = biological target: Histone acetyltransferase p300 (Homo sapiens) (UniProt Q09472); experiment: Binding affinity to human recombinant His6-tagged EP300 (A1040 to G1161 residues) expressed in Escherichia coli BL21 (DE3) cells assessed as change in melting temperature at 200 uM incubated for 30 mins by SYPRO orange dye based thermal shift assay; how it was run: as §1
[4] = biological target: Transcription initiation factor TFIID subunit 1 (Homo sapiens) (UniProt P21675); experiment: Binding affinity to human recombinant His6-tagged TAF1 bromodomain 1 (R1377 to D1503 residues) expressed in Escherichia coli BL21 (DE3) cells assessed as change in melting temperature at 200 uM incubated for 30 mins by SYPRO orange dye based thermal shift assay; how it was run: as §1
[5] = biological target: T1, Bromodomain-containing protein 4; experiment: Binding affinity to human recombinant His6-tagged BRD4 bromodomain 1 (N44 to E168 residues) expressed in Escherichia coli BL21 (DE3) cells assessed as gibbs free energy change incubated for 1 hr by isothermal titration calorimetry
[6] = biological target: CREB-binding protein (Homo sapiens) (UniProt Q92793); experiment: Binding affinity to human recombinant His6-tagged CREBBP (R1081 to G1197 residues) expressed in Escherichia coli BL21 (DE3) cells assessed as change in melting temperature at 200 uM incubated for 30 mins by SYPRO orange dye based thermal shift assay; how it was run: as §1
LNCaP = experiment: Antiproliferative activity against AR-positive human LNCAP cells assessed as reduction in cell viability incubated for 96 hrs by cell-titer glo assay; format: functional, cell-based
How it was run: (§2)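 Prostate cancer cells treated across a concentration range; viability read by CellTiter-Glo luminescence; experiments in triplicate; IC50 derived from the dose–response curves.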

[7] = biological target: Histone-lysine N-methyltransferase ASH1L (Homo sapiens) (UniProt Q9NR48); experiment: Binding affinity to human recombinant His6-tagged ASH1L (E2433 to E2564 residues) expressed in Escherichia coli BL21 (DE3) cells assessed as change in melting temperature at 200 uM incubated for 30 mins by SYPRO orange dye based thermal shift assay; how it was run: as §1
VCaP = experiment: Antiproliferative activity against AR-positive human VCaP cells assessed as reduction in cell viability incubated for 144 hrs by cell-titer glo assay; format: functional, cell-based; how it was run: as §2
[8] = biological target: T2, Bromodomain-containing protein 9 (Homo sapiens) (UniProt Q9H8M2); experiment: Binding affinity to human recombinant His6-tagged BRD9 (L14 to Q134 residues) expressed in Escherichia coli BL21 (DE3) cells assessed as change in melting temperature at 200 uM incubated for 30 mins by SYPRO orange dye based thermal shift assay; how it was run: as §1
T2 sequence (whole entry): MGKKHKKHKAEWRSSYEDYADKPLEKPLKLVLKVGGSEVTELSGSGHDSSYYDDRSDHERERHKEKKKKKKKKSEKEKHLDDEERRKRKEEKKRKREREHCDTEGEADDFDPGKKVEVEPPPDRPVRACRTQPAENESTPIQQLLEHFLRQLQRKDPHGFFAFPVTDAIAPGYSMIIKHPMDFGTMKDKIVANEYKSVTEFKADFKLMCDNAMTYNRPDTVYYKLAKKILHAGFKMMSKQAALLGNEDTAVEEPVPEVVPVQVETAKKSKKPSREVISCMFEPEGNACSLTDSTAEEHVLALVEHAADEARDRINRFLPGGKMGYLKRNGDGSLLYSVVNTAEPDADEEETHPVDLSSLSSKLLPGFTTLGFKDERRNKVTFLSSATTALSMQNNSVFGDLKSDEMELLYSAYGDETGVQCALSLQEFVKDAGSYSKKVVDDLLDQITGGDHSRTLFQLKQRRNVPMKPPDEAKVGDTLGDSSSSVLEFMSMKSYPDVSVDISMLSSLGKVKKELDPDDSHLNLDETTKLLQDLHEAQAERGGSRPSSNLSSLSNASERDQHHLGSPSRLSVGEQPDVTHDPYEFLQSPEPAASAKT

LNCaP C4-2B = experiment: Antiproliferative activity against AR-positive human C4-2B cells assessed as reduction in cell viability incubated for 96 hrs by cell-titer glo assay; format: functional, cell-based; how it was run: as §2
[9] = biological target: Bromodomain-containing protein 3 (Homo sapiens) (UniProt Q15059); experiment: Binding affinity to human recombinant His6-tagged BRD3 bromodomain 1 (P24 to E144 residues) expressed in Escherichia coli BL21 (DE3) cells assessed as change in melting temperature at 200 uM incubated for 30 mins by SYPRO orange dye based thermal shift assay; how it was run: as §1
[10] = biological target: T1, Bromodomain-containing protein 4; experiment: Binding affinity to human recombinant His6-tagged BRD4 bromodomain 1 (N44 to E168 residues) expressed in Escherichia coli BL21 (DE3) cells assessed as change in melting temperature at 200 uM incubated for 30 mins by SYPRO orange dye based thermal shift assay; how it was run: as §1
[11] = biological target: T1, Bromodomain-containing protein 4; experiment: Inhibition of HYSGRGK(Ac)GGK(Ac)GLGK(Ac)GGAK(Ac)RHRK(Biotin)-OH binding to recombinant human His6-tagged BRD4 bromodomain 1 (N44 to E168 residues) expressed in Escherichia coli BL21 (DE3) cells measured after 2 hrs by Alphascreen assay
[12] = biological target: T1, Bromodomain-containing protein 4; experiment: Binding affinity to human recombinant His6-tagged BRD4 bromodomain 1 (N44 to E168 residues) expressed in Escherichia coli BL21 (DE3) cells assessed as dissociation constant incubated for 1 hr by isothermal titration calorimetry
[13] = biological target: Bromodomain testis-specific protein (Homo sapiens) (UniProt Q58F21); experiment: Binding affinity to human recombinant His6-tagged BRDT bromodomain 1 (N21 to E137 residues) expressed in Escherichia coli BL21 (DE3) cells assessed as change in melting temperature at 200 uM incubated for 30 mins by SYPRO orange dye based thermal shift assay; how it was run: as §1
[14] = biological target: Histone acetyltransferase KAT2B (Homo sapiens) (UniProt Q92831); experiment: Binding affinity to human recombinant His6-tagged PCAF (G715 to D831 residues) expressed in Escherichia coli BL21 (DE3) cells assessed as change in melting temperature at 200 uM incubated for 30 mins by SYPRO orange dye based thermal shift assay; how it was run: as §1
[15] = biological target: T1, Bromodomain-containing protein 4; experiment: Binding affinity to human recombinant His6-tagged BRD4 bromodomain 1 (N44 to E168 residues) expressed in Escherichia coli BL21 (DE3) cells assessed as change in enthalpy incubated for 1 hr by isothermal titration calorimetry

Chain of Bromodomain-containing protein 2 (Homo sapiens) (P25440 whole entry, looked up, the tested form may be a part): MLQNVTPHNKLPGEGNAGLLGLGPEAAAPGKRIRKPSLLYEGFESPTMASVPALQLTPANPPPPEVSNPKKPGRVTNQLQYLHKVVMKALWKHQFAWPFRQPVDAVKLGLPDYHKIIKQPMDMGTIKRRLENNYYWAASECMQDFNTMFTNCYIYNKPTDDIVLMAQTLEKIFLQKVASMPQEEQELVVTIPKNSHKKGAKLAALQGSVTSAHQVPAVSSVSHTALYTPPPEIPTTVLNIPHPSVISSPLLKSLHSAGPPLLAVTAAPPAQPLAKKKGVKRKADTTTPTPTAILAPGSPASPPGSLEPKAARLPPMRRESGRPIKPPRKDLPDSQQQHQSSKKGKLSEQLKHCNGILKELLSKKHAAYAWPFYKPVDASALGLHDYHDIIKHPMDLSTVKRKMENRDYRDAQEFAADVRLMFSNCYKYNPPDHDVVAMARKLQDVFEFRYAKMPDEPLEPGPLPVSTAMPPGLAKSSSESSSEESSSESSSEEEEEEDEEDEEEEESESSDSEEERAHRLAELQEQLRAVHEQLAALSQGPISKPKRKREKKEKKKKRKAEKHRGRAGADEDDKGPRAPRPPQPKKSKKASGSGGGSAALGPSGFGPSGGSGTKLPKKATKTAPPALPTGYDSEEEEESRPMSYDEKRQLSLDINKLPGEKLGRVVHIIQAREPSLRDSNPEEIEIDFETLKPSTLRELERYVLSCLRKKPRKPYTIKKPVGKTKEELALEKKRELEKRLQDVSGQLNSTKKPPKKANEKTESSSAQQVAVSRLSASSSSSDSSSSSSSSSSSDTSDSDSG
Chain of Histone acetyltransferase p300 (Homo sapiens) (Q09472 whole entry, the tested form may be a part): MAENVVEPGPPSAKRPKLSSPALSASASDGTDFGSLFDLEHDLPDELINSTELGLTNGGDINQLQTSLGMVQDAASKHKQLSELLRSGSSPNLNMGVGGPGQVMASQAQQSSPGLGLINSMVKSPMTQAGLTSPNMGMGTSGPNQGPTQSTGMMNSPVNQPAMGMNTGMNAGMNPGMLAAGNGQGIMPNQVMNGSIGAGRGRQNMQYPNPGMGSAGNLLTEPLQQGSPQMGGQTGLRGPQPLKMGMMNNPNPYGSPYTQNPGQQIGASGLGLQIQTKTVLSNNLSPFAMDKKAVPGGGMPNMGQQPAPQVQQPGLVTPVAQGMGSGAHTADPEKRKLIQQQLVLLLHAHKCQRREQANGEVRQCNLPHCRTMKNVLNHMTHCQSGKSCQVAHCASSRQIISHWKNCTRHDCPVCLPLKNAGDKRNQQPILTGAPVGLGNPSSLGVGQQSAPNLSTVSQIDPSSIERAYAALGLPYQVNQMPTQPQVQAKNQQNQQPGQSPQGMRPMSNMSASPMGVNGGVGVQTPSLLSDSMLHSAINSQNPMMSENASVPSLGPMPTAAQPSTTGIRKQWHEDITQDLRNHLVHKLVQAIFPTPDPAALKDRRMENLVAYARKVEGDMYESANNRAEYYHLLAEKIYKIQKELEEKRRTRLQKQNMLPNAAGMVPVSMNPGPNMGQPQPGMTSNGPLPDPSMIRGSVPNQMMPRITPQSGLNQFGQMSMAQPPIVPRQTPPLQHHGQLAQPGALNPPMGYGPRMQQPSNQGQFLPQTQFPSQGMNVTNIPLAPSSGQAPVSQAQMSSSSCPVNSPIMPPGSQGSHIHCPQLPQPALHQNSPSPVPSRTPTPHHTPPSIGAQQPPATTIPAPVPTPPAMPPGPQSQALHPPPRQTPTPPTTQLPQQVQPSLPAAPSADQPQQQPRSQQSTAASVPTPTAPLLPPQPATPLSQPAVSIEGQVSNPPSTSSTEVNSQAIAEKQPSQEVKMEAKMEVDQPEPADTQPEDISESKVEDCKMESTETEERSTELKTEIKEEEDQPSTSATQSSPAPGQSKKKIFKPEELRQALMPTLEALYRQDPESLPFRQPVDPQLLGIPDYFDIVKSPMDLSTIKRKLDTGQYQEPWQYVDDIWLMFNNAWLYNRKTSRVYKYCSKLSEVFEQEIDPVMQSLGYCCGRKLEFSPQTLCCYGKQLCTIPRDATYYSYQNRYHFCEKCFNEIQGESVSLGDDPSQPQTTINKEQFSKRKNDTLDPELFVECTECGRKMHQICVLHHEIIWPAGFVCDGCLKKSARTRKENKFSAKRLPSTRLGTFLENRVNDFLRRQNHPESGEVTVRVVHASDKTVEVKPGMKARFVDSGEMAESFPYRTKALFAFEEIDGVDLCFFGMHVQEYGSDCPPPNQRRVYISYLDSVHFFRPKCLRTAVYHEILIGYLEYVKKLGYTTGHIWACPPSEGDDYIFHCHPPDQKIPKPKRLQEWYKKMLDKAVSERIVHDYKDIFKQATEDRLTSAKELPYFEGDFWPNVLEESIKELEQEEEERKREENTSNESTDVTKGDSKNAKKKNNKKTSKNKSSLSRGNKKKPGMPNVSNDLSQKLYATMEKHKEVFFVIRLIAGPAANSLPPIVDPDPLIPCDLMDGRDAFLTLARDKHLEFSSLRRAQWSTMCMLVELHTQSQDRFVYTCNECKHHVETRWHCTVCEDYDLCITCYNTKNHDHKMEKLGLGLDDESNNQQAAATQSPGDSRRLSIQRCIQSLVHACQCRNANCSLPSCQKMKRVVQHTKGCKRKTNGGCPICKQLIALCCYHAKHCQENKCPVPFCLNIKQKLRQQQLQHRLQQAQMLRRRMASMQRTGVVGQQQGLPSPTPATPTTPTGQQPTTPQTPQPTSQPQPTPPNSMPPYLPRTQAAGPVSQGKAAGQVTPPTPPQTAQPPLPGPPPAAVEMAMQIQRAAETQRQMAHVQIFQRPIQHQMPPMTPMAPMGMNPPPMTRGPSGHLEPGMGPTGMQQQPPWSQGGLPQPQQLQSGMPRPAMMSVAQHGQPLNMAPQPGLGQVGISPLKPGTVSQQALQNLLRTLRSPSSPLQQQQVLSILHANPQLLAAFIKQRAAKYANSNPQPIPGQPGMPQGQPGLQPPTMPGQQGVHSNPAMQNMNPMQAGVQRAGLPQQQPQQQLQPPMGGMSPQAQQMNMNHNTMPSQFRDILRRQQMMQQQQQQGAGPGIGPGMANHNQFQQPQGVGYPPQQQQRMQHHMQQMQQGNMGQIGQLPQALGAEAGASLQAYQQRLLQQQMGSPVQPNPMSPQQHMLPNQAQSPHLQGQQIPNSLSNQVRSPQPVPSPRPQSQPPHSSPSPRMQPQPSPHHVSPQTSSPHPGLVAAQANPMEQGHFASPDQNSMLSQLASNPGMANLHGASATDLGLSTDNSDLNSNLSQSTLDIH
Chain of Histone acetyltransferase KAT2B (Homo sapiens) (Q92831 whole entry, looked up, the tested form may be a part): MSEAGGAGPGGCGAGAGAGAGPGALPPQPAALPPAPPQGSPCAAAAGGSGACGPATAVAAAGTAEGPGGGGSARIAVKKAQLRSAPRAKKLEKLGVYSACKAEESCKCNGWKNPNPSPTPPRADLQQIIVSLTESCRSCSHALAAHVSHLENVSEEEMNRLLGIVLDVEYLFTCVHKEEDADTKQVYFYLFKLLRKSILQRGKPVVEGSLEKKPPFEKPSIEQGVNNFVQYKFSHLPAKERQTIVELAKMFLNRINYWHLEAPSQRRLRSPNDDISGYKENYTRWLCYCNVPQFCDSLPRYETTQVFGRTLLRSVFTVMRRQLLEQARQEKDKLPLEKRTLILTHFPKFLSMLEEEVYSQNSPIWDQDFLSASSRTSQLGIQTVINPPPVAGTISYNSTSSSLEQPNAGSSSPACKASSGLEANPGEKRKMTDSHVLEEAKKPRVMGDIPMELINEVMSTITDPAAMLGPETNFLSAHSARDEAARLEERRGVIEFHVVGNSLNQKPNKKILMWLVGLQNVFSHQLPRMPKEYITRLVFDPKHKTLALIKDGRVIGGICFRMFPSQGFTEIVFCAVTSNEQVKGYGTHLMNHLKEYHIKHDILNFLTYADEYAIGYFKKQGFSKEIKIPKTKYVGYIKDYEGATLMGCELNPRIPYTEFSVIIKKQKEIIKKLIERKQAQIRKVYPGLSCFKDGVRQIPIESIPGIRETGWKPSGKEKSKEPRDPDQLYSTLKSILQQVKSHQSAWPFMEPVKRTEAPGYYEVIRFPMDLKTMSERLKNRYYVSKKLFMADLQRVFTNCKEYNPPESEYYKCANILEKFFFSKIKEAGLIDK
Chain of Bromodomain-containing protein 3 (Homo sapiens) (Q15059 2-726 limits assumed): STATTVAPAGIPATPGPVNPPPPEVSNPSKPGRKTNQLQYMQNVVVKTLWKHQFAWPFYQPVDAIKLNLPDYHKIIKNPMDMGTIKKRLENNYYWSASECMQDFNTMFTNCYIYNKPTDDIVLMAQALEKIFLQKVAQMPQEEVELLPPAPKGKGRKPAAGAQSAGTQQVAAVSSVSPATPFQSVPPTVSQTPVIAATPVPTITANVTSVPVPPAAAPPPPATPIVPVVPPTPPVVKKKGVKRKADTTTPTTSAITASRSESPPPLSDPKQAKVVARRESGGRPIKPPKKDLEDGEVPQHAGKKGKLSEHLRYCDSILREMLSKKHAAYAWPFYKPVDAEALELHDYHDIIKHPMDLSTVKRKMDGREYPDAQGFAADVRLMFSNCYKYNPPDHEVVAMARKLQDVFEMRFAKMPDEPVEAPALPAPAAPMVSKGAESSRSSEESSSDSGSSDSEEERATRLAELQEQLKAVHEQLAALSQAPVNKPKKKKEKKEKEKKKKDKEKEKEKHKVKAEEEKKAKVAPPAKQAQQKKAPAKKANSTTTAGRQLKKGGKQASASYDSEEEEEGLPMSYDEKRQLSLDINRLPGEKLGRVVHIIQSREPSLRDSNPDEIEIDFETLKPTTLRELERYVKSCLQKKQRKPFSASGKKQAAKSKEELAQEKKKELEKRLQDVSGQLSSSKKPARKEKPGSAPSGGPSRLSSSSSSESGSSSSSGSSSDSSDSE

Work on Cc1noc2c(Br)cc(-c3nc4ccc(N5CCOCC5)cc4n3CC3CCCCC3)cc12 yielded a TdeltaS [1] of -1.4 kcal/mol, a ΔTm [2] of 6 °C and a ΔTm [3] of -0.3 °C. It also gave a ΔTm [4] of -0.6 °C, a deltaG [5] of -9.3 kcal/mol and a ΔTm [6] of 0 °C. It also gave an IC50 (LNCaP) of 570 nM, a ΔTm [7] of -0.9 °C and an IC50 (VCaP) of 500 nM. For the same compound, the ΔTm [8] was -0.9 °C, the IC50 (LNCaP C4-2B) was 850 nM and the ΔTm [9] was 8.9 °C. The ΔTm [10] was 9.2 °C, the IC50 [11] was 300 nM and the Kd [12] was 159 nM. The ΔTm [13] was 4.2 °C, the ΔTm [14] was -0.6 °C and the deltaH [15] was -10.7 kcal/mol.

COc1cc2onc(C)c2cc1NS(=O)(=O)c1cc(Br)ccc1OC gave a TdeltaS [1] of -2.5 kcal/mol, a ΔTm [2] of 5.3 °C and a ΔTm [3] of 2 °C. The ΔTm [4] was 0.1 °C, the deltaG [5] was -9.7 kcal/mol and the ΔTm [6] was 1.4 °C. For the same compound, the IC50 (LNCaP) was 1060 nM, the ΔTm [7] was 0.3 °C and the IC50 (VCaP) was 630 nM. The ΔTm [8] was -0.9 °C, the IC50 (LNCaP C4-2B) was 2620 nM and the ΔTm [9] was 8.1 °C. For the same compound, the ΔTm [10] was 9.8 °C, the IC50 [11] was 130 nM and the Kd [12] was 82 nM. It also gave a ΔTm [13] of 5.6 °C, a ΔTm [14] of 2.7 °C and a deltaH [15] of -12.2 kcal/mol.

With Cc1noc2ccc(-c3nc4ccc(N5CCOC[C@@H]5C)cc4n3CC3CCCCC3)cc12 the TdeltaS [1] was -2.2 kcal/mol, the ΔTm [2] was 6.3 °C and the ΔTm [3] was 0.3 °C. The ΔTm [4] was -0.9 °C, the deltaG [5] was -9.7 kcal/mol and the ΔTm [6] was 0.3 °C. It also gave an IC50 (LNCaP) of 470 nM, a ΔTm [7] of -0.5 °C and an IC50 (VCaP) of 290 nM. The ΔTm [8] was -0.8 °C, the IC50 (LNCaP C4-2B) was 840 nM and the ΔTm [9] was 8.7 °C. For the same compound, the ΔTm [10] was 9.9 °C, the IC50 [11] was 180 nM and the Kd [12] was 81 nM. For the same compound, the ΔTm [13] was 3.6 °C, the ΔTm [14] was -0.6 °C and the deltaH [15] was -11.9 kcal/mol.

CNc1cc2onc(C)c2cc1NS(=O)(=O)c1cc(Br)ccc1OC was tested, and the TdeltaS [1] was -6 kcal/mol, the ΔTm [2] was 5.3 °C and the ΔTm [3] was 2.3 °C. For the same compound, the ΔTm [4] was -0.1 °C, the deltaG [5] was -9.3 kcal/mol and the ΔTm [6] was 2.1 °C. It also gave an IC50 (LNCaP) of 6160 nM, a ΔTm [7] of -0.1 °C and an IC50 (VCaP) of 3020 nM. For the same compound, the ΔTm [8] was -0.8 °C, the IC50 (LNCaP C4-2B) was 6430 nM and the ΔTm [9] was 6.5 °C. For the same compound, the ΔTm [10] was 9.2 °C, the IC50 [11] was 150 nM and the Kd [12] was 164 nM. The ΔTm [13] was 5.1 °C, the ΔTm [14] was 2.6 °C and the deltaH [15] was -15.3 kcal/mol.
